From ChEMBL document CHEMBL3244038, “Synthesis and analgesic activity of human beta-endorphin” (1977)
The source made the active and inactive calls.

Key:
Mus musculus [1] = experiment: Potency index, ratio of morphine AD50 to compound AD50 for analgesic activity in icv dosed ICR mouse assessed as inhibition of acetic acid-induced writhing response; type: functional
Mus musculus [2] = experiment: Potency index, ratio of morphine AD50 to compound AD50 for analgesic activity in iv dosed ICR mouse assessed as inhibition of heat stimulus-induced tail flick response; type: functional
Mus musculus [3] = experiment: Potency index, ratio of morphine AD50 to compound AD50 for analgesic activity in icv dosed ICR mouse assessed as inhibition of heat stimulus-induced tail flick response; type: functional
Mus musculus [4] = organism: Mus musculus; experiment: Potency index, ratio of morphine AD50 to compound AD50 for analgesic activity in ICR mouse assessed as inhibition of thermal stimulus-induced response by hot-plate test; type: functional
Mus musculus [5] = experiment: Analgesic activity in opiate antagonist naloxone hydrochloride-treated ICR mouse assessed as inhibition of heat stimulus-induced tail flick response at 20.1 mg/kg, iv measured for 20 to 30 mins; type: functional, organism-based; parameters: dose 20.1 mg/kg
Summary of the method: (§1)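 Male ICR mice, 25-30 g. Peptide given iv via the tail vein at 9.4, 18.8 or 28.2 mg/kg. Tail-flick latency to heat with a 10 s cutoff. Percent analgesia calculated against the pre-drug control latency. For line 10, naloxone hydrochloride 1 mg/kg sc was given 5 min before 20.1 mg/kg peptide. Mean ± SEM.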

Mus musculus [6] = experiment: Analgesic activity in icv dosed ICR mouse assessed as inhibition of thermal stimulus-induced response by hot-plate test; type: functional, organism-based
Summary of the method: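 Male ICR mice, 25-30 g. Peptide given icv (5 µl). Hot-plate latency with a 60 s cutoff. Control latency was the mean of two pre-drug readings, with test latencies at various times after injection. Percent analgesia = (T1−T0)/(T2−T0)×100.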

Mus musculus [7] = experiment: Analgesic activity in iv dosed ICR mouse assessed as inhibition of heat stimulus-induced tail flick response measured for 20 to 30 mins; type: functional, organism-based; summary of the method: as §1
Mus musculus [8] = experiment: Analgesic activity in icv dosed ICR mouse assessed as inhibition of thermal stimulus-induced response by hot-plate test in presence of opiate antagonist naloxone; type: functional, organism-based
Mus musculus [9] = experiment: Analgesic activity in ICR mouse assessed as inhibition of acetic acid-induced writhing response at 0.38 ug, icv administered 5 mins prior to acetic acid challenge measured for 15 mins; type: functional, organism-based
Summary of the method: (§2)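 Male ICR mice, 25-30 g. Peptide given icv (5 µl) 5 min before i.p. 0.6% acetic acid (0.1 ml/10 g body weight). Writhes counted over 15 min.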

Mus musculus [10] = experiment: Analgesic activity in icv dosed ICR mouse assessed as inhibition of heat stimulus-induced tail flick response measured for 30 to 60 mins; type: functional, organism-based
Summary of the method: (§3)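 Male ICR mice, 25-30 g. Peptide given icv (5 µl) over a dose range of 0.09-0.38 µg/mouse. Tail-flick latency was measured against noxious heat with a 10 s cutoff. Control latency was the mean of two pre-drug readings. Percent analgesia = (T1−T0)/(T2−T0)×100. For line 2, naloxone 1 mg/kg sc was given 10 min after the peptide. Mean ± SEM.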

Mus musculus [11] = experiment: Analgesic activity in ICR mouse assessed as inhibition of heat stimulus-induced tail flick response at 0.38 ug, icv administered opiate antagonist naloxone at 10 mins post compound treatment measured for 30 to 60 mins; type: functional, organism-based; summary of the method: as §3
Mus musculus [12] = experiment: Analgesic activity in opiate antagonist naloxone-treated ICR mouse assessed as inhibition of acetic acid-induced writhing response at 0.38 ug, icv administered 5 mins prior to acetic acid challenge measured for 15 mins; type: functional, organism-based; summary of the method: as §2
Mus musculus [13] = experiment: Analgesic activity in icv dosed ICR mouse assessed as 50% inhibition of thermal stimulus-induced response measured for 60 to 90 mins by hot-plate test; type: functional
Summary of the method: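 Male ICR mice, 25-30 g. Peptide given icv (5 µl). Hot-plate latency with a 60 s cutoff. A twofold increase over the control latency (mean of two pre-drug readings) was the quantal criterion. AD50 with 95% confidence limits by Litchfield-Wilcoxon.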

Mus musculus [14] = experiment: Analgesic activity in icv dosed ICR mouse assessed as 50% inhibition of acetic acid-induced writhing response administered 5 mins prior to acetic acid challenge measured for 60 to 90 mins; type: functional
Mus musculus [15] = experiment: Analgesic activity iv dosed ICR mouse assessed as 50% inhibition of heat stimulus-induced tail flick response measured for 60 to 90 mins; type: functional
Summary of the method: (§4)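 Male ICR mice, 25-30 g. Tail-flick latency to heat with a 10 s cutoff. A twofold increase in latency over the pre-drug control was the quantal criterion. AD50 with 95% confidence limits by Litchfield-Wilcoxon.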

Mus musculus [16] = experiment: Analgesic activity in icv dosed ICR mouse assessed as 50% inhibition of heat stimulus-induced tail flick response measured for 60 to 90 mins; type: functional; summary of the method: as §4

| Molecule | Ratio (Mus musculus [1]) | Ratio (Mus musculus [2]) | Ratio (Mus musculus [3]) | Ratio (Mus musculus [4]) | inhibition (Mus musculus [5]) | inhibition (Mus musculus [6]) | inhibition (Mus musculus [7]) | inhibition (Mus musculus [8]) | inhibition (Mus musculus [9]) | inhibition (Mus musculus [10]) | inhibition (Mus musculus [11]) | inhibition (Mus musculus [12]) | AD50 (Mus musculus [13]) | AD50 (Mus musculus [14]) | AD50 (Mus musculus [15]) | AD50 (Mus musculus [16]) |
| --- | --- | --- | --- | --- | --- | --- | --- | --- | --- | --- | --- | --- | --- | --- | --- | --- |
| H-YGGFMTSEKSQTPLVTLFKNAIIKNAHKKGQ-OH | 19.5 | 3.5 | 33 | 17.5 | – | – | – | – | – | – | – | – | – | – | – | – |
| CC[C@H](C)[C@H](NC(=O)[C@H](C)NC(=O)[C@H](CC(N)=O)NC(=O)[C@H](CCCCN)NC(=O)[C@H](Cc1ccccc1)NC(=O)[C@H](CC(C)C)NC(=O)[C@@H](NC(=O)[C@@H](NC(=O)[C@H](CC(C)C)NC(=O)[C@@H]1CCCN1C(=O)[C@@H](NC(=O)[C@H](CCC(N)=O)NC(=O)[C@H](CO)NC(=O)[C@H](CCCCN)NC(=O)[C@H](CCC(=O)O)NC(=O)[C@H](CO)NC(=O)[C@@H](NC(=O)[C@H](CCSC)NC(=O)[C@H](Cc1ccccc1)NC(=O)CNC(=O)CNC(=O)[C@@H](N)Cc1ccc(O)cc1)[C@@H](C)O)[C@@H](C)O)C(C)C)[C@@H](C)O)C(=O)N[C@H](C(=O)N[C@@H](CCCCN)C(=O)N[C@@H](CC(N)=O)C(=O)N[C@@H](C)C(=O)N[C@@H](Cc1ccc(O)cc1)C(=O)N[C@@H](CCCCN)C(=O)N[C@@H](CCCCN)C(=O)NCC(=O)N[C@@H](CCC(=O)O)C(=O)O)[C@@H](C)CC | 17.3 | 3.4 | 48.4 | 32.8 | inactive | Active | Dose-dependent effect | inactive | Active | Dose-dependent effect | inactive | inactive | – | – | – | – |
| CN1CC[C@]23c4c5ccc(O)c4O[C@H]2[C@@H](O)C=C[C@H]3[C@H]1C5 [MORPHINE] | – | – | – | – | – | – | – | – | – | – | – | – | 0.031 nmol | 0.026 nmol | 3.32 µmol/kg | 0.026 nmol |
